An excerpt weighted towards active compounds, which were near 3.1% of everything screened.
MEKK3 PB1 HTS: modulators of MEKK3-MEK5 PB1 binding, primary screen, biochemical, wildtype MEKK3, multiplex bead flow cytometry, Alexa488-MEK5. Mitogen-activated protein kinase kinase kinase 3 (Homo sapiens), Q99759. bead-based flow cytometry, Alexa488-MEK5 binding to MEKK3; actives lie on both sides; 0 = blocked by unlabeled MEK5, 100 = vehicle. binding response (% of control), % at 10 µM. 1.4% of 290,000 active;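 active means binding response more than 3 SD above or below the average of its plate-row segment, actives on both sides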;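 further: Alexa488 bead fluorescence after subtracting the streptavidin-only scavenger bead signal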
MEKK2 mut-MEK5: MEK5 binding signal on mutant MEKK2 PB1, primary screen, biochemical, multiplex bead flow cytometry, Alexa488-MEK5; Alexa488-MEK5 binding to MEKK2 mutant; percent response, % at 10 µM; 0.35% of 290,000 active; AID 1530, 2009; in the data active means percent response above about 24%, passing the limit was not always enough
Apaf1 inhib: inhibitors of human Apaf-1 apoptosome, primary screen, biochemical, DEVD-Rh110 fluorescence, uHTS; Apoptotic protease-activating factor 1 (Homo sapiens), O14727; reconstituted apoptosome caspase-3 activity; inhibition, % at 20 µM; 0.71% of 330,000 active; active means inhibition of at least 40% at 20 µM;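 further: plate controls were DMSO wells for no effect and DEVD-CHO caspase inhibitor wells for full effect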
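Assay system: Apoptosome proteins | Medium: pH 7.5 Hepes buffer with CHAPS, BSA, DTT | Also added: Cytochrome c and DEVD-Rh110 substrate | Times: 30 min plus 50 min, RT | Detection: Rhodamine 110 fluorescence at Ex 480/Em 540 nm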
MEKK2wt PB1 HTS: modulators of MEK5 binding to wildtype MEKK2, primary screen, biochemical, multiplex bead flow cytometry, Alexa488-MEK5; Alexa488-MEK5 binding to MEKK2 WT; actives lie on both sides; binding response (% of control), % at 10 µM; Mitogen-activated protein kinase kinase kinase 2 (Homo sapiens), Q9Y2U5; 1.1% of 290,000 active; in the data active means binding response below about 67% or above about 130%
UBC13 polyUb: UBC13 polyubiquitin chain formation inhibitors, primary screen, biochemical, TR-FRET, uHTS; Ubiquitin-conjugating enzyme E2 N (Homo sapiens), P61088; inhibition, % at 20 µM; 0.47% of 330,000 active; AID 485273, 2010; in the data active means inhibition above about 45%, passing the limit was not always enough
Target sequence (P61088 whole entry, looked up): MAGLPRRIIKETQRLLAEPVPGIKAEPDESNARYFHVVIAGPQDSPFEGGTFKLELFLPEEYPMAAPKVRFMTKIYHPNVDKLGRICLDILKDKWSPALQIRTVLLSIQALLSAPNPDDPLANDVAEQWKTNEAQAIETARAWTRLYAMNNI
PREPL inhibitor: PREPL enzyme inhibitors, primary screen, biochemical, fluorescence polarization | Prolyl endopeptidase-like (Homo sapiens), Q4J6C6 | inhibition, % at 5.96 µM | 0.68% of 320,000 active | recombinant PREPL, fluorescence polarization activity-based probe;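 further: 0% = enzyme with DMSO and 100% = wells lacking enzyme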
PREPL confirm: human PREPL enzyme inhibitors, confirmation, biochemical, fluorescence polarization | 67% of 2,000 active | recombinant PREPL, fluorescence polarization activity probe | shares compounds with PREPL inhibitor | AID 2803, 2010 | inhibition, % at 5.96 µM;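 further: 0% = protein with DMSO and 100% = wells lacking protein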
Starred values were filed as active, the others as inactive; . = no result shown. Unless noted, no stated cut-off is given here; in the data, active means inhibition above about 43%; inactive means the rest.

SMILES	MEKK3 PB1 HTS	MEKK2 mut-MEK5	Apaf1 inhib	MEKK2wt PB1 HTS	UBC13 polyUb	PREPL inhibitor	PREPL confirm
Nc1[nH]n2c(=O)c3c(nc2c1N=Nc1ccc(Cl)cc1)CCCC3	109.0	3.0	19.2	99.0	-112.5	50.7*	67.9*
Cc1cc(C)n2nc(/C(C#N)=C/c3ccccn3)c(C#N)c2n1	105.0	-1.0	2.5	102.0	-2.1	64.8*	15.7
COc1ccc(CN2CCC(C(=O)Nc3ccc(Oc4cccnc4)cc3)CC2)c(C)c1C	104.0	13.0	13.6	130.0	19.5	6.4	.
O=c1oc2c3c4c(cc2c(C(F)(F)F)c1CCN1CCOCC1)CCCN4CCC3	95.0	-5.0	20.4	93.0	-141.7	54.8*	60.6*
COc1ccccc1NC(=S)N1CCN(c2nc(-c3ccccc3)cs2)CC1	100.0	-7.0	5.6	103.0	1.4	8.8	.
COc1cc(C2NCCc3c2[nH]c2ccccc32)ccc1OC(C)C (centres undefined)	87.0	-13.0	-2.0	91.0	15.3	44.0*	40.8
COc1ccc(-n2c(=S)[nH]c3cc(C(=O)Nc4ccc(C)c(F)c4)ccc3c2=O)c(OC)c1	104.0	8.0	16.3	103.0	2.3	-6.1	.
O=C(NNc1c2ccccc2nc2ccccc12)c1ccccc1O	100.0	1.0	4.6	101.0	-178.4	46.3*	30.5
COC(=O)[C@]1(Cc2ccccc2)N[C@H](CN(C)S(=O)(=O)c2ccc(-c3ccccc3)cc2)[C@@H]2C(=O)N(Cc3ccccc3)C(=O)[C@@H]21	.	.	4.0	.	-5.6	10.0	.
CC(=O)c1ccc(S(=O)(=O)NCCC(=O)NC2CCN(Cc3ccccc3)CC2)cc1	.	.	-1.9	.	17.6	21.9	.
CCN1CCn2c3c(c4cc(Cl)ccc42)CCCC31 (centres undefined)	104.0	8.0	8.2	108.0	7.2	38.2	.
CCC(=O)Nc1nc2nc(-c3ccccc3)cc(-c3ccccc3)n2n1	.	.	19.0	.	1.6	10.1	.
Cc1cc(C)c[n+](CC(=O)c2c(C)cc(C)c([N+](=O)[O-])c2C)c1	103.0	3.0	-11.7	102.0	0.2	7.3	.
O=C(NC1CC1)C1=C[C@@H](c2ccc(C(F)(F)F)cc2)C[C@@H](OCc2ccc(CO)cc2)O1	105.0	1.0	12.3	104.0	6.5	47.1*	41.6
COc1cc2c(cc1OC)C(Cc1ccc(O)c(Oc3ccc(C[C@H]4c5cc(OC)c(OC)cc5CCN4C)cc3)c1)N(C)CC2 (some centres undefined)	.	.	28.6	.	25.7	45.4*	51.7*
Cc1cc(NC(=O)C(C)SCC(=O)N(C)CC(=O)Nc2ccc(F)cc2)no1 (centres undefined)	.	.	-6.5	.	2.6	1.9	.
NC(=O)[C@@H]1CCCNc2c(I)cc([N+](=O)[O-])cc2C(=O)N[C@@H](CCCN=C(N)N)C(=O)N[C@@H](CCCN=C(N)N)C(=O)N1	100.0	9.0	40.8*	111.0	34.3	61.0*	58.8*
COC(=O)c1ccc(CN(C(=O)N2CCN(C)CC2)S(=O)(=O)c2ccc(C)cc2)cc1	.	.	-0.6	.	-5.8	13.6	.
CCCOc1ccccc1Cn1c(=O)oc2ccccc21	104.0	-2.0	9.0	97.0	-7.4	0.5	.
CN(C)CCN1C(=O)C(O)=C(C(=O)c2cc3ccccc3o2)C1c1ccc(N(C)C)cc1 (centres undefined)	111.0	6.0	17.3	112.0	-12.1	51.3*	53.9*
C(=N\Nc1ncnc2ccccc12)/c1ccccc1	127.0	0.0	17.6	108.0	-10.5	45.0*	20.7
COc1cc(/C=C(\C#N)c2ccccn2)ccc1OCc1ccccc1Cl	105.0	14.0	.	106.0	.	47.1*	39.6
O=C(C[n+]1ccc2ccccc2c1)c1cccc2ccccc12	107.0	-1.0	16.9	115.0	-20.3	51.7*	3.4
Cc1[nH]c2ccccc2c1/C=N/NC(=O)c1ccccc1	103.0	2.0	-0.3	103.0	-5.6	-2.0	.
